Results published in ChEMBL document CHEMBL1811814, “Synthesis and evaluation of indole, pyrazole, chromone and pyrimidine based conjugates for tumor growth inhibitory activities--development of highly efficacious cytotoxic agents” (Eur J Med Chem, 2010).

Assays:
Type in all cases: functional
Set-up in all cases: scale not given: the % may be the effect or the level left
CCRF-CEM = assay: Growth inhibition of human CCRF-CEM cells assessed tumor cell growth at 10^-5 M
How it was run: (§1)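 NCI 60-human-tumor-cell-line panel screen. Each compound was tested at a single concentration of 10^-5 M, and percent growth of tumor cells was recorded for each cell line. Growth inhibition was expressed from these percent-growth values.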

HL-60(TB) = assay: Growth inhibition of human HL-60(TB) cells assessed tumor cell growth at 10^-5 M
How it was run: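 HL-60(TB), part of the 60-line panel, tested at a single concentration of 10^-5 M. The read-out is percent tumor cell growth relative to untreated growth.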

K562 = assay: Growth inhibition of human K562 cells assessed tumor cell growth at 10^-5 M; how it was run: as §1
MOLT-4 = assay: Growth inhibition of human MOLT4 cells assessed tumor cell growth at 10^-5 M; how it was run: as §1
[1] = Growth inhibition of human […] cells assessed tumor cell growth at 10^-5 M; how it was run: as §1
SR = assay: Growth inhibition of human SR cells assessed tumor cell growth at 10^-5 M
How it was run: (§2)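 Single-dose screen at 10^-5 M across the 60 human tumor cell line panel, run to NCI standards. The value is the percent growth of each cell line in the presence of compound. Compounds active at this dose moved on to five-concentration testing (10^-4 to 10^-8 M).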

A549 = assay: Growth inhibition of human A549 cells assessed tumor cell growth at 10^-5 M; how it was run: as §1
EKVX = assay: Growth inhibition of human EKVX cells assessed tumor cell growth at 10^-5 M; how it was run: as §1
HOP-62 = assay: Growth inhibition of human HOP62 cells assessed tumor cell growth at 10^-5 M; how it was run: as §1
HOP-92 = assay: Growth inhibition of human HOP92 cells assessed tumor cell growth at 10^-5 M; how it was run: as §1
NCI-H226 = assay: Growth inhibition of human NCI-H226 cells assessed tumor cell growth at 10^-5 M; how it was run: as §1
NCI-H23 = assay: Growth inhibition of human NCI-H23 cells assessed tumor cell growth at 10^-5 M; how it was run: as §1
NCI-H322M = assay: Growth inhibition of human NCI-H322M cells assessed tumor cell growth at 10^-5 M; how it was run: as §1
NCI-H460 = assay: Growth inhibition of human NCI-H460 cells assessed tumor cell growth at 10^-5 M; how it was run: as §1
NCI-H522 = assay: Growth inhibition of human NCI-H522 cells assessed tumor cell growth at 10^-5 M; how it was run: as §1
COLO 205 = assay: Growth inhibition of human COLO205 cells assessed tumor cell growth at 10^-5 M; how it was run: as §1
HCC 2998 = assay: Growth inhibition of human HCC2998 cells assessed tumor cell growth at 10^-5 M; how it was run: as §1
HCT-116 = assay: Growth inhibition of human HCT116 cells assessed tumor cell growth at 10^-5 M; how it was run: as §1
HCT-15 = assay: Growth inhibition of human HCT15 cells assessed tumor cell growth at 10^-5 M; how it was run: as §1
HT-29 = assay: Growth inhibition of human HT-29 cells assessed tumor cell growth at 10^-5 M; how it was run: as §1
KM12 = assay: Growth inhibition of human KM12 cells assessed tumor cell growth at 10^-5 M; how it was run: as §1
SW-620 = assay: Growth inhibition of human SW620 cells assessed tumor cell growth at 10^-5 M; how it was run: as §2
SF-268 = assay: Growth inhibition of human SF268 cells assessed tumor cell growth at 10^-5 M; how it was run: as §1
SF-295 = assay: Growth inhibition of human SF295 cells assessed tumor cell growth at 10^-5 M; how it was run: as §1
SF-539 = assay: Growth inhibition of human SF539 cells assessed tumor cell growth at 10^-5 M; how it was run: as §1
SNB-19 = assay: Growth inhibition of human SNB19 cells assessed tumor cell growth at 10^-5 M; how it was run: as §2
SNB-75 = assay: Growth inhibition of human SNB75 cells assessed tumor cell growth at 10^-5 M; how it was run: as §2
U-251 = assay: Growth inhibition of human U251 cells assessed tumor cell growth at 10^-5 M; how it was run: as §2
LOX IMVI = assay: Growth inhibition of human LOXIMVI cells assessed tumor cell growth at 10^-5 M; how it was run: as §1
Malme-3M = assay: Growth inhibition of human MALME-3M cells assessed tumor cell growth at 10^-5 M; how it was run: as §1
M14 = assay: Growth inhibition of human M14 cells assessed tumor cell growth at 10^-5 M; how it was run: as §1
MDA-MB-435 = assay: Growth inhibition of human MDA-MB-435 cells assessed tumor cell growth at 10^-5 M; how it was run: as §1
SK-MEL-2 = assay: Growth inhibition of human SK-MEL-2 cells assessed tumor cell growth at 10^-5 M; how it was run: as §1
SK-MEL-28 = assay: Growth inhibition of human SK-MEL-28 cells assessed tumor cell growth at 10^-5 M; how it was run: as §1
SK-MEL-5 = assay: Growth inhibition of human SK-MEL-5 cells assessed tumor cell growth at 10^-5 M; how it was run: as §1
UACC-257 = assay: Growth inhibition of human UACC257 cells assessed tumor cell growth at 10^-5 M; how it was run: as §2
UACC-62 = assay: Growth inhibition of human UACC62 cells assessed tumor cell growth at 10^-5 M; how it was run: as §2
IGROV-1 = assay: Growth inhibition of human IGROV1 cells assessed tumor cell growth at 10^-5 M; how it was run: as §1
OVCAR-3 = assay: Growth inhibition of human OVCAR3 cells assessed tumor cell growth at 10^-5 M; how it was run: as §1
OVCAR-4 = assay: Growth inhibition of human OVCAR4 cells assessed tumor cell growth at 10^-5 M; how it was run: as §1
OVCAR-5 = assay: Growth inhibition of human OVCAR5 cells assessed tumor cell growth at 10^-5 M; how it was run: as §1
OVCAR-8 = assay: Growth inhibition of human OVCAR8 cells assessed tumor cell growth at 10^-5 M; how it was run: as §1
NCI/ADR-RES = assay: Growth inhibition of human NCI/ADR-RES cells assessed tumor cell growth at 10^-5 M; how it was run: as §1
SK-OV-3 = assay: Growth inhibition of human SKOV3 cells assessed tumor cell growth at 10^-5 M; how it was run: as §1
786-0 = assay: Growth inhibition of human 786-0 cells assessed tumor cell growth at 10^-5 M; how it was run: as §1
A498 = assay: Growth inhibition of human A498 cells assessed tumor cell growth at 10^-5 M; how it was run: as §1
ACHN = assay: Growth inhibition of human ACHN cells assessed tumor cell growth at 10^-5 M; how it was run: as §1
CAKI-1 = assay: Growth inhibition of human Caki1 cells assessed tumor cell growth at 10^-5 M; how it was run: as §1
RXF 393 = assay: Growth inhibition of human RXF393 cells assessed tumor cell growth at 10^-5 M; how it was run: as §1
SN12C = assay: Growth inhibition of human SN12C cells assessed tumor cell growth at 10^-5 M; how it was run: as §1
TK-10 = assay: Growth inhibition of human TK10 cells assessed tumor cell growth at 10^-5 M; how it was run: as §2
UO-31 = assay: Growth inhibition of human UO31 cells assessed tumor cell growth at 10^-5 M; how it was run: as §2
PC-3 = assay: Growth inhibition of human PC3 cells assessed tumor cell growth at 10^-5 M; how it was run: as §1
DU-145 = assay: Growth inhibition of human DU145 cells assessed tumor cell growth at 10^-5 M; how it was run: as §1
MCF7 = assay: Growth inhibition of human MCF7 cells assessed tumor cell growth at 10^-5 M; how it was run: as §1
MDA-MB-231 = assay: Growth inhibition of human MDA-MB-231 cells assessed tumor cell growth at 10^-5 M; how it was run: as §1
[2] = Growth inhibition of human Hs 578T cells assessed tumor cell growth at 10^-5 M; how it was run: as §1
BT-549 = assay: Growth inhibition of human BT549 cells assessed tumor cell growth at 10^-5 M; how it was run: as §1
T47D = assay: Growth inhibition of human T47D cells assessed tumor cell growth at 10^-5 M; how it was run: as §2
MDA-MB-468 = assay: Growth inhibition of human MDA-MB-468 cells assessed tumor cell growth at 10^-5 M; how it was run: as §1

## CC1=NN(c2cccc(Cl)c2)C(=O)/C1=C\c1cn(Cc2ccccc2)c2ccccc12
CCRF-CEM
  Activity: 109.04%
HL-60(TB)
  Activity: 99.67%
K562
  Activity: 93.59%
MOLT-4
  Activity: 89.6%
[1]
  Activity: 88.18%
SR
  Activity: 86.52%
A549
  Activity: 90.89%
EKVX
  Activity: 82.36%
HOP-62
  Activity: 81.96%
HOP-92
  Activity: 94.45%
NCI-H226
  Activity: 16.9%
NCI-H23
  Activity: 88.9%
NCI-H322M
  Activity: 105.8%
NCI-H460
  Activity: 55.83%
NCI-H522
  Activity: 86.7%
COLO 205
  Activity: 96.36%
HCC 2998
  Activity: 109.37%
HCT-116
  Activity: 81.87%
HCT-15
  Activity: 97.68%
HT-29
  Activity: 93.03%
KM12
  Activity: 93.39%
SW-620
  Activity: 93.2%
SF-268
  Activity: 95.57%
SF-295
  Activity: 74.11%
SF-539
  Activity: 96.45%
SNB-19
  Activity: 93.46%
SNB-75
  Activity: 80.99%
U-251
  Activity: 89.34%
LOX IMVI
  Activity: 87%
Malme-3M
  Activity: 92.02%
M14
  Activity: 93.78%
MDA-MB-435
  Activity: 106.21%
SK-MEL-2
  Activity: 90.21%
SK-MEL-28
  Activity: 98.38%
SK-MEL-5
  Activity: 90.4%
UACC-257
  Activity: 93.1%
UACC-62
  Activity: 78.13%
IGROV-1
  Activity: 85.79%
OVCAR-3
  Activity: 95.7%
OVCAR-4
  Activity: 88.56%
OVCAR-5
  Activity: 43.95%
OVCAR-8
  Activity: 97.42%
NCI/ADR-RES
  Activity: 100.71%
SK-OV-3
  Activity: 71.03%
786-0
  Activity: 100.84%
A498
  Activity: 89.58%
ACHN
  Activity: 84.07%
CAKI-1
  Activity: 89.4%
RXF 393
  Activity: 92.68%
SN12C
  Activity: 101.76%
TK-10
  Activity: 154.6%
UO-31
  Activity: 71.93%
PC-3
  Activity: 84.66%
DU-145
  Activity: 103.96%
MCF7
  Activity: 72.9%
MDA-MB-231
  Activity: 89.94%
[2]
  Activity: 90.49%
BT-549
  Activity: 107.13%
T47D
  Activity: 67.17%
MDA-MB-468
  Activity: 76.71%

## Cc1ccc(S(=O)(=O)n2cc(/C=C3\C(=O)N(c4c(Cl)cccc4Cl)c4ccccc43)c3ccccc32)cc1
CCRF-CEM
  Activity: 95.6%
HL-60(TB)
  Activity: 79.6%
K562
  Activity: 86.5%
MOLT-4
  Activity: 89.6%
[1]
  Activity: 77.8%
SR
  Activity: 87.4%
A549
  Activity: 103.8%
EKVX
  Activity: 89.5%
HOP-62
  Activity: 83.2%
HOP-92
  Activity: 33.5%
NCI-H226
  Activity: 95.2%
NCI-H23
  Activity: 76.6%
NCI-H322M
  Activity: 99.4%
NCI-H460
  Activity: 102.8%
NCI-H522
  Activity: 91.5%
COLO 205
  Activity: 100.1%
HCC 2998
  Activity: 86.7%
HCT-116
  Activity: 87%
HCT-15
  Activity: 104.5%
HT-29
  Activity: 89.3%
KM12
  Activity: 97.6%
SW-620
  Activity: 89.9%
SF-268
  Activity: 86.4%
SF-295
  Activity: 100.8%
SF-539
  Activity: 102.9%
SNB-19
  Activity: 105.9%
SNB-75
  Activity: 74.3%
U-251
  Activity: 98.2%
LOX IMVI
  Activity: 89.7%
Malme-3M
  Activity: 75.8%
M14
  Activity: 76%
MDA-MB-435
  Activity: 99.2%
SK-MEL-2
  Activity: 94.5%
SK-MEL-28
  Activity: 95.8%
SK-MEL-5
  Activity: 101%
UACC-257
  Activity: 106.8%
UACC-62
  Activity: 78.2%
IGROV-1
  Activity: 83.8%
OVCAR-3
  Activity: 94.9%
OVCAR-4
  Activity: 73.8%
OVCAR-5
  Activity: 84.2%
OVCAR-8
  Activity: 96.7%
NCI/ADR-RES
  Activity: 88.2%
SK-OV-3
  Activity: 98.7%
786-0
  Activity: 92.1%
A498
  Activity: 44%
ACHN
  Activity: 89.8%
CAKI-1
  Activity: 79.5%
RXF 393
  Activity: 121.2%
SN12C
  Activity: 87.4%
TK-10
  Activity: 102.3%
UO-31
  Activity: 63.9%
PC-3
  Activity: 64.5%
DU-145
  Activity: 102.5%
MCF7
  Activity: 84.6%
MDA-MB-231
  Activity: 89.3%
[2]
  Activity: 73.4%
BT-549
  Activity: 94.2%
T47D
  Activity: 88.7%
MDA-MB-468
  Activity: 84%
